Assay results from publication PMC4532310 (Nature, 2015).
Entries after “also recorded” stand apart in the source; their conditions may differ. Bridges are numbered along the chain shown (N, C = ends). Where no end group is shown, it is not given here.

T1: ER (ERECTA) ectodomain, ERΔK-GFP (Arabidopsis thaliana, UniProt Q42371)
T1 sequence (Q42371 25-580 limits assumed): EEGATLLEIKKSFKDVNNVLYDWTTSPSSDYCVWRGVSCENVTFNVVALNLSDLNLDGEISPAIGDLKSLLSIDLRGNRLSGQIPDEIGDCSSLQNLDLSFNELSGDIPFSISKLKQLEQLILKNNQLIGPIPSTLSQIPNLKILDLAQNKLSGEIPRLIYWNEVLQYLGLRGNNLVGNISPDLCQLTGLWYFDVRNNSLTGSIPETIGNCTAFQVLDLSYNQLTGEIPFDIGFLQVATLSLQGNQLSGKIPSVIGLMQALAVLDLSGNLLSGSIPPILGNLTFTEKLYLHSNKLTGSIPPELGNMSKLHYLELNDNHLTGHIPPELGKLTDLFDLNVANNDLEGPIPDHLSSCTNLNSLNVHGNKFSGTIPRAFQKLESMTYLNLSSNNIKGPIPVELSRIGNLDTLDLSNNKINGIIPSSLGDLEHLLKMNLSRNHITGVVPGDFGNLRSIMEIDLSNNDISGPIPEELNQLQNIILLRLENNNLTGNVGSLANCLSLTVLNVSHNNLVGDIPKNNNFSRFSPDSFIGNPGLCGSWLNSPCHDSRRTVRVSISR

T2: TMM (TOO MANY MOUTHS), TMM-GFP (Arabidopsis thaliana, UniProt Q9SSD1)
T2 sequence (Q9SSD1 24-496): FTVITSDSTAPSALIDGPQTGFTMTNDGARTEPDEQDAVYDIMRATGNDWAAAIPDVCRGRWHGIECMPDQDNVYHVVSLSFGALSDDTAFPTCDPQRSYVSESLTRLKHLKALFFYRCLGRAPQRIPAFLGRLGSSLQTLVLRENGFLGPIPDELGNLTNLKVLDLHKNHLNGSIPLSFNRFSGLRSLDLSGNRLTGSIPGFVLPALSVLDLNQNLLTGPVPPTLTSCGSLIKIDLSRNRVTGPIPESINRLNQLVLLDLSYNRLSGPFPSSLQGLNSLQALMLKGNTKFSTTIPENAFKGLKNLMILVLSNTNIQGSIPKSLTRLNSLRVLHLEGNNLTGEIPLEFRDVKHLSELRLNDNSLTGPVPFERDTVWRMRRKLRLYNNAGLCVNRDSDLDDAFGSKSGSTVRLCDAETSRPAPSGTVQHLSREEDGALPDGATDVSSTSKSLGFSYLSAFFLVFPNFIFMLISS

T3: ER ectodomain (ERΔK-GFP) (Arabidopsis thaliana, UniProt Q42371)
T3 sequence (Q42371 25-580 limits assumed): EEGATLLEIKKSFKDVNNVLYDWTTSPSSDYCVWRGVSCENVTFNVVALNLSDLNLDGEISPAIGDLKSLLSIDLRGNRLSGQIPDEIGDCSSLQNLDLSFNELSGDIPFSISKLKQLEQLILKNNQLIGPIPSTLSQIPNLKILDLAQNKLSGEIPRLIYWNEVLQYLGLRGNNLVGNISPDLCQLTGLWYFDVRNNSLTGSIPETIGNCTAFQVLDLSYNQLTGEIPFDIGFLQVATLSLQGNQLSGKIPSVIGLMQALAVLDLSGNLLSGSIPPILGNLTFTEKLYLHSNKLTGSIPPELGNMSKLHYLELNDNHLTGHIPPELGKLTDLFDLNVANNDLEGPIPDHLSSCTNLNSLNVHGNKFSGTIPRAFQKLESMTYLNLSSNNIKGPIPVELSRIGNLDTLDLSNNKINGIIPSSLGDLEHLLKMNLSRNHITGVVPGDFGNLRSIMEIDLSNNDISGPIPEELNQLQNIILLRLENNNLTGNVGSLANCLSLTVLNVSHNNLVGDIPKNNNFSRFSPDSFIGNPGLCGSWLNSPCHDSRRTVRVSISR


Columns and labels:
[1] = target: T1, ER (ERECTA) ectodomain, ERΔK-GFP; experiment: QCM direct binding, ERΔK-GFP-functionalized chip; conditions: frequency change, phosphate buffer, 4°C
Method in brief: (§1)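 Purified GFP-fused receptors (ERΔK-GFP, TMM-GFP) or control GFP are obtained from N. benthamiana. They are immobilised on gold QCM chips via anti-GFP antibody. Solutions of HPLC-purified, bioassay-verified bioactive peptide are then introduced, and binding is recorded as frequency change. Each run yields 10-20 points (average, SD). Replicate runs: ER n=4 Stomagen, n=2 MEPF2; TMM n=2 Stomagen, n=3 MEPF2; GFP n=3 Stomagen, n=2 MEPF2.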

[2] = target: T2, TMM (TOO MANY MOUTHS), TMM-GFP; experiment: QCM direct binding, TMM-GFP-functionalized chip; conditions: frequency change, phosphate buffer, 4°C
Method in brief: as §1

GFP = experiment: QCM direct binding, control GFP chip; conditions: frequency change, phosphate buffer, 4°C, Stomagen n=3, MEPF2 n=2
Method in brief: as §1

ER ectodomain (ERΔK-GFP) = target: T3, ER ectodomain (ERΔK-GFP); experiment: Ligand competition assay, Stomagen vs MEPF2-MYC-HIS for binding to ER
Method in brief: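 ER ectodomain–GFP (ERΔK-GFP) is expressed in N. benthamiana, and microsomal fractions are prepared. Fractions are incubated with 1 μM bioactive MEPF2-MYC-HIS plus Stomagen at 0-23.4 μM, then ER is immunoprecipitated. The co-IP'd tagged MEPF2 is immunoblotted first, and the same blot is re-probed with anti-Stomagen antibody. Blots are quantified from four biological replicates (S.E.M.), and IC50 is derived from this immunoblot-based quantification.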

TMM = experiment: Co-IP with TMM-GFP; format: binding, Arabidopsis; conditions: N. benthamiana microsomal fraction; 1 μM peptide; anti-GFP IP
[3] = test system: Arabidopsis wild-type seedlings, abaxial cotyledon epidermis; format: in vivo; conditions: independent batch of Stomagen used in Fig. 3c, five days, n=8 (Peak 1), n=6 (Peak 2)
MPK3 and MPK6 = experiment: MAPK phosphorylation assay in Arabidopsis seedlings; format: in vivo; conditions: MEPF2 2.5 μM, Arabidopsis wild-type seedlings; anti-phosphoERK immunoblot
Method in brief: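 Peptide (MEPF2) is applied to wild-type Arabidopsis seedlings and sampled over a time course. Heat-denatured peptide serves as a control. Extracts are immunoblotted with anti-phosphoERK antibody to detect phosphorylated MPK6 and MPK3, and Coomassie-stained total protein is shown. Four and two biological replicates are run for the two blot series.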

[4] = target: ER ectodomain fused to GFP (ERΔK-GFP) (Arabidopsis); experiment: co-IP

IC50 [4] [nM]	Molecule	binding to ERΔK-GFP (words) [1]	binding to TMM (words) [2]	binding to control GFP (GFP)	IC50 (ER ectodomain (ERΔK-GFP)) [nM]	replacement of MEPF2 for ER-binding (ER ectodomain (ERΔK-GFP); 1 μM bioactive MEPF2-MYC-HIS, increasing Stomagen 0-23.4 μM, IP and immunoblot)	association with TMM by Co-IP (TMM)	bioactivity, HPLC peaks of independent batch used for QCM [3]	binding to ERΔK-GFP (words) ([1]; listed as EPF2)	binding to TMM (words) ([2]; listed as EPF2)	time after which MPK3/MPK6 phosphorylation declined (MPK3 and MPK6) [h]	time to phosphorylation of MPK3 and MPK6 (MPK3 and MPK6) [min]
–	IGSTAPTCTYNECRGCRYKCRAEQVPVEGNDPINSAYHYRCVCHR (disulfide 8-41, 13-20, 16-43) [Stomagen]	saturable binding to the ER ectodomain fused to GFP (ERΔK-GFP) with similar dissociation constants at a nanomolar range; also recorded: bind to ER and TMM with a similar affinity	bound to TMM with high affinity; also recorded: bind to ER and TMM with a similar affinity	No significant binding	454	replaced MEPF2 for ER-binding	associates with all ER-family RKs and TMM	bioactive	–	–	–	–
–	TGSSLPDCSYACGACSPCKRVMISFECSVAESCSVIYRCTCRGRYYHVPSRA (disulfide 8-39, 12-18, 15-41, 27-33) [MEPF2]	saturable binding to the ER ectodomain fused to GFP (ERΔK-GFP) with similar dissociation constants at a nanomolar range	bound to TMM with high affinity	No significant binding	–	–	–	–	bind to ER and TMM with a similar affinity	bind to ER and TMM with a similar affinity	2	10
454	IGSTAPTCTYNECRGCRYKCRAEQVPVEGNDPINSAYHYRCVCHR [Stomagen/EPF-LIKE9 peptide (bioactive Stomagen)]	–	–	–	–	–	–	–	–	–	–	–
